Values after ≈ are worked out from the molar mass of the structure shown. Active and inactive are the calls of the source. The rule behind the calls is not given here.
Assays:
Leishmania donovani = experiment: Antileishmanial activity against Leishmania donovani promastigotes after 48 hrs by Alamar blue assay; type: functional, organism-based
In short: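 L. donovani promastigotes were grown in RPMI 1640 with 10% fetal calf serum at 26 C. A 3-day-old culture was diluted to 5 × 10^5 promastigotes/mL, and drug dilutions were made directly in the cell suspension. After 48 h at 26 C, growth was read by Alamar Blue fluorescence (ex 544/em 590 nm). IC50 and IC90 came from percent growth versus concentration curves.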

BT-549 [1] = experiment: Cytotoxicity against human BT549 cells by neutral red assay; type: functional, cell-based
In short: (§1)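 Cells were seeded at 25,000 per well and incubated 24 h. Test samples were added at a range of concentrations, followed by a further 48 h incubation. Viable cells were quantified by Neutral Red uptake, and IC50 was read from dose curves of percent growth versus concentration.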

Plasmodium falciparum [2] = experiment: Antimalarial activity against chloroquine-sensitive Plasmodium falciparum D6 by LDH release assay; type: functional, organism-based
In short: (§2)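 Infected red cells (W2 or D6), 2% parasitemia, 2% hematocrit, in RPMI 1640 with 10% human serum and 60 µg/mL amikacin, exposed to serial sample dilutions. Incubated 72 h at 37 C under 90% N2/5% O2/5% CO2. Parasite LDH measured with Malstat reagent (30 min, room temperature), then NBT/PES 1 h in dark, stopped with 5% acetic acid, read at 650 nm. IC50 from dose-response curves.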

Plasmodium falciparum [3] = experiment: Antimalarial activity against chloroquine-resistant Plasmodium falciparum W2 by LDH release; type: functional, organism-based; in short: as §2
Candida albicans = experiment: Antifungal activity against Candida albicans; type: functional, organism-based
In short: (§3)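 Modified NCCLS broth microdilution. Samples in DMSO were serially diluted in 0.9% saline and tested in duplicate. Inocula were matched to the 0.5 McFarland standard by absorbance at 630 nm, then diluted in broth. Growth, solvent and media controls were included. Plates were read at 630 nm before and after incubation, and IC50 was taken from percent growth versus concentration.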

Cryptococcus neoformans = experiment: Antifungal activity against Cryptococcus neoformans; type: functional, organism-based; in short: as §3
Aspergillus fumigatus = experiment: Antifungal activity against Aspergillus fumigatus; type: functional, organism-based; in short: as §3
[4] = Selectivity index, ratio of IC50 for african green monkey (Cercopithecus aethiops) Vero cells to IC50 for Plasmodium falciparum D6; type: functional
In short: (§4)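 The index is IC50 in Vero cells (Neutral Red, 48 h exposure) divided by IC50 against P. falciparum D6 or W2. For the parasite assay, infected erythrocytes at 2% parasitemia and 2% hematocrit in RPMI 1640 with 10% human serum were incubated 72 h at 37 C under 90% N2, 5% O2, 5% CO2. Parasite LDH was measured with Malstat plus NBT/PES at 650 nm.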

[5] = Selectivity index, ratio of IC50 for african green monkey (Cercopithecus aethiops) Vero cells to IC50 for Plasmodium falciparum W2; type: functional; in short: as §4
SK-MEL [6] = experiment: Cytotoxicity against human SKMEL cells by neutral red assay up to 25 ug/mL; type: functional, cell-based; in short: as §1
KB = experiment: Cytotoxicity against human KB cells by neutral red assay up to 25 ug/mL; type: functional, cell-based; in short: as §1
SK-OV-3 [7] = experiment: Cytotoxicity against human SK-OV3 cells by neutral red assay up to 25 ug/mL; type: functional, cell-based; in short: as §1
Vero [8] = experiment: Cytotoxicity against african green monkey Vero cells by neutral red assay up to 25 ug/mL; type: cell-based; conditions: chlorocebus sabaeus; in short: as §1
[9] = Cytotoxicity against pig LLC-PK11 cells by neutral red assay up to 25 ug/mL; type: cell-based, Sus scrofa; in short: as §1
SK-MEL [10] = experiment: Cytotoxicity against human SKMEL cells by neutral red assay; type: functional, cell-based; in short: as §1
BT-549 [11] = experiment: Cytotoxicity against human BT549 cells by neutral red assay up to 25 ug/mL; type: functional, cell-based; in short: as §1
SK-OV-3 [12] = experiment: Cytotoxicity against human SK-OV3 cells by neutral red assay; type: functional, cell-based; in short: as §1
Vero [13] = experiment: Cytotoxicity against african green monkey Vero cells by neutral red assay; type: cell-based; conditions: chlorocebus sabaeus; in short: as §1
[14] = Cytotoxicity against pig LLC-PK11 cells by neutral red assay; type: cell-based; conditions: Sus scrofa; in short: as §1

| Compound | IC50 (Leishmania donovani) [µg/mL] | IC90 (Leishmania donovani) [µg/mL] | IC50 (BT-549 [1]) [µg/mL] | IC50 (Plasmodium falciparum [2]) [µg/mL] | IC50 (Plasmodium falciparum [3]) [µg/mL] | Activity (Candida albicans) | Activity (Cryptococcus neoformans) | Activity (Aspergillus fumigatus) | Selectivity index [4] | Selectivity index [5] | Activity (SK-MEL [6]) | Activity (KB) | Activity (SK-OV-3 [7]) | Activity (Vero [8]) | Activity [9] | IC50 (SK-MEL [10]) [µg/mL] | Activity (BT-549 [11]) | IC50 (SK-OV-3 [12]) [µg/mL] | IC50 (Vero [13]) [µg/mL] | IC50 [14] [µg/mL] |
| --- | --- | --- | --- | --- | --- | --- | --- | --- | --- | --- | --- | --- | --- | --- | --- | --- | --- | --- | --- | --- |
| CC(C)C[C@H]1C[C@]2(CC[C@@H]3C[C@H]2C3(C)C)Oc2c(C=O)c(O)c(C=O)c(O)c21 [ROBUSTADIAL B] | 16 (≈ 41.4 µM) | 16 (≈ 41.4 µM) | 25 (≈ 64.7 µM) | 4.5 (≈ 11.6 µM) | 4.76 (≈ 12.3 µM) | inactive | inactive | inactive | >5.6 | >5.3 | inactive | inactive | inactive | Not Active | Not Active | – | – | – | – | – |
| CC(C)CC(=O)c1c(O)c(C=O)c(O)c2c1O[C@@]1(C)[C@H](CC[C@H]3[C@@H]1C3(C)C)C2 | 5.5 (≈ 14.2 µM) | 28 (≈ 72.4 µM) | – | 3.4 (≈ 8.8 µM) | 2.7 (≈ 6.99 µM) | inactive | inactive | inactive | >7.4 | >9.3 | – | inactive | inactive | Not Active | Not Active | 25 (≈ 64.7 µM) | inactive | – | – | – |
| CC(C)C[C@@H]1C[C@@]2(CC[C@@H]3C[C@H]2C3(C)C)Oc2c(C=O)c(O)c(C=O)c(O)c21 [ROBUSTADIAL A] | 20 (≈ 51.7 µM) | 39 (≈ 101 µM) | 19 (≈ 49.2 µM) | 4.76 (≈ 12.3 µM) | 2.8 (≈ 7.24 µM) | inactive | inactive | inactive | 4 | 6.8 | – | inactive | – | – | – | > 25 | – | > 25 | 19 (≈ 49.2 µM) | 17 (≈ 44 µM) |

From ChEMBL document CHEMBL1143930, “S-Euglobals: biomimetic synthesis, antileishmanial, antimalarial, and antimicrobial activities” (Bioorg Med Chem, 2008)
